{"source": "the RNAGym collection of RNA variant scans (doi:10.1002/anie.201605470)", "parents": {"B1": {"name": "Osa-1-4 twister ribozyme (parent)", "chain": "CCGCCUAACACUGCCAAUGCCGGUCCCAAGCCCGGAUAAAAGUGGAGGGGGCGG"}}, "data": [{"variants_of": "B1", "experiment": "self-cleavage, relative activity (ratio to wild type); higher = more cleavage; co-transcriptional", "summary_of_the_method": "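A DNA template for a 54-nucleotide Oryza sativa twister ribozyme was synthesised with 97 % wild-type base and 1 % of each other base at the 48 positions downstream of the cleavage site. It was transcribed in vitro for 2 h at 37 °C, allowing co-transcriptional self-cleavage, then reverse-transcribed with a template-switching oligonucleotide, PCR-amplified and deep-sequenced. Cleavage status was scored from reads with or without upstream sequence. Relative activity is fraction cleaved normalised to wild type.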", "values": [{"variant": "CCGCCUCACACUGCCAAUGCCGGUCCCAAACCCGGAUAAAAGUGGAGGGGGCGG", "note": "[A7C G30A]", "self-cleavage": 0.01}, {"variant": "CCGCCUCACACUGCCAAUGCCGGUCCCAACCCCGGAUAAAAGUGGAGGGGGCGG", "note": "[A7C G30C]", "self-cleavage": 0.01}, {"variant": "CCGCCUCACACUGCCAAUGCCGGUCCCAAUCCCGGAUAAAAGUGGAGGGGGCGG", "note": "[A7C G30U]", "self-cleavage": 0.01}, {"variant": "CCGCCUCACACUGCCAAUGCCGGUCCCAAGCCCGGAUAAAAGUGGAGGGGGCGC", "note": "[A7C G54C]", "self-cleavage": 0.05}, {"variant": "CCGCCUCACACUGCCAAUGCCGGUCCCAAGCCCGGAUAAAAGUGGAGGGGGCGU", "note": "[A7C G54U]", "self-cleavage": 0.06}, {"variant": "CCGCCUCACACUGCCAAUGCCGGUCCCAAGCCCGGAUAAAAGUGGAGGGGGCGA", "note": "[A7C G54A]", "self-cleavage": 0.05}, {"variant": "CCGCCUCACACUGCCAAGGCCGGUCCCAAGCCCGGAUAAAAGUGGAGGGGGCGG", "note": "[A7C U18G]", "self-cleavage": 0.08}, {"variant": "CCGCCUCACACUGCCAACGCCGGUCCCAAGCCCGGAUAAAAGUGGAGGGGGCGG", "note": "[A7C U18C]", "self-cleavage": 0.06}, {"variant": "CCGCCUCACACUGCCAAAGCCGGUCCCAAGCCCGGAUAAAAGUGGAGGGGGCGG", "note": "[A7C U18A]", "self-cleavage": 0.04}, {"variant": "CCGCCUCACACUGCCAAUGCCGGUCCCAAGCCCGGAAAAAAGUGGAGGGGGCGG", "note": "[A7C U37A]", "self-cleavage": 0.02}, {"variant": "CCGCCUCACACUGCCAAUGCCGGUCCCAAGCCCGGAGAAAAGUGGAGGGGGCGG", "note": "[A7C U37G]", "self-cleavage": 0.07}, {"variant": "CCGCCUCACACUGCCAAUGCCGGUCCCAAGCCCGGACAAAAGUGGAGGGGGCGG", "note": "[A7C U37C]", "self-cleavage": 0.06}, {"variant": "CCGCCUGACACUGCUAAUGCCGGUCCCAAGCCCGGAUAAAAGUGGAGGGGGCGG", "note": "[A7G C15U]", "self-cleavage": 0.09}, {"variant": "CCGCCUGACACUGCGAAUGCCGGUCCCAAGCCCGGAUAAAAGUGGAGGGGGCGG", "note": "[A7G C15G]", "self-cleavage": 0.27}, {"variant": "CCGCCUGACACUGCAAAUGCCGGUCCCAAGCCCGGAUAAAAGUGGAGGGGGCGG", "note": "[A7G C15A]", "self-cleavage": 0.12}, {"variant": "CCGCCUGACACUGCCAAUGCCGGUCCCAAGUCCGGAUAAAAGUGGAGGGGGCGG", "note": "[A7G C31U]", "self-cleavage": 0.09}, {"variant": "CCGCCUGACACUGCCAAUGCCGGUCCCAAGACCGGAUAAAAGUGGAGGGGGCGG", "note": "[A7G C31A]", "self-cleavage": 0.03}, {"variant": "CCGCCUGACACUGCCAAUGCCGGUCCCAAGGCCGGAUAAAAGUGGAGGGGGCGG", "note": "[A7G C31G]", "self-cleavage": 0.14}, {"variant": "CCGCCUCACACUGCCAAUGCCGUUCCCAAGCCCGGAUAAAAGUGGAGGGGGCGG", "note": "[A7C G23U]", "self-cleavage": 0.02}, {"variant": "CCGCCUCACACUGCCAAUGCCGCUCCCAAGCCCGGAUAAAAGUGGAGGGGGCGG", "note": "[A7C G23C]", "self-cleavage": 0.01}, {"variant": "CCGCCUCACACUGCCAAUGCCGAUCCCAAGCCCGGAUAAAAGUGGAGGGGGCGG", "note": "[A7C G23A]", "self-cleavage": 0.05}, {"variant": "CCGCCUCACACUGCCAAUGCCGGUCCCAAGCCCGGAUAAAAGAGGAGGGGGCGG", "note": "[A7C U43A]", "self-cleavage": 0.06}, {"variant": "CCGCCUCACACUGCCAAUGCCGGUCCCAAGCCCGGAUAAAAGCGGAGGGGGCGG", "note": "[A7C U43C]", "self-cleavage": 0.04}, {"variant": "CCGCCUCACACUGCCAAUGCCGGUCCCAAGCCCGGAUAAAAGGGGAGGGGGCGG", "note": "[A7C U43G]", "self-cleavage": 0.06}, {"variant": "CCGCCUCACACUGCCAAUGCCGGUCCCAAGCCCGGAUAAAAGUGGAGGGAGCGG", "note": "[A7C G50A]", "self-cleavage": 0.04}, {"variant": "CCGCCUCACACUGCCAAUGCCGGUCCCAAGCCCGGAUAAAAGUGGAGGGCGCGG", "note": "[A7C G50C]", "self-cleavage": 0.04}, {"variant": "CCGCCUCACACUGCCAAUGCCGGUCCCAAGCCCGGAUAAAAGUGGAGGGUGCGG", "note": "[A7C G50U]", "self-cleavage": 0.04}, {"variant": "CCGCCUCACACUGCCAAUGCCGGUCCCAAGCCCGGAUAAAAGUGGAGGGGUCGG", "note": "[A7C G51U]", "self-cleavage": 0.03}, {"variant": "CCGCCUCACACUGCCAAUGCCGGUCCCAAGCCCGGAUAAAAGUGGAGGGGCCGG", "note": "[A7C G51C]", "self-cleavage": 0.02}, {"variant": "CCGCCUCACACUGCCAAUGCCGGUCCCAAGCCCGGAUAAAAGUGGAGGGGACGG", "note": "[A7C G51A]", "self-cleavage": 0.04}, {"variant": "CCGCCUCACACUGCCAAUGCCGGUCCCAAGCCCGAAUAAAAGUGGAGGGGGCGG", "note": "[A7C G35A]", "self-cleavage": 0.04}, {"variant": "CCGCCUCACACUGCCAAUGCCGGUCCCAAGCCCGUAUAAAAGUGGAGGGGGCGG", "note": "[A7C G35U]", "self-cleavage": 0.05}, {"variant": "CCGCCUCACACUGCCAAUGCCGGUCCCAAGCCCGCAUAAAAGUGGAGGGGGCGG", "note": "[A7C G35C]", "self-cleavage": 0.04}, {"variant": "CCGCCUGCCACUGCCAAUGCCGGUCCCAAGCCCGGAUAAAAGUGGAGGGGGCGG", "note": "[A7G A8C]", "self-cleavage": 0.1}, {"variant": "CCGCCUGGCACUGCCAAUGCCGGUCCCAAGCCCGGAUAAAAGUGGAGGGGGCGG", "note": "[A7G A8G]", "self-cleavage": 0.28}, {"variant": "CCGCCUGUCACUGCCAAUGCCGGUCCCAAGCCCGGAUAAAAGUGGAGGGGGCGG", "note": "[A7G A8U]", "self-cleavage": 0.1}, {"variant": "CCGCCUCACACUGCCAAUGCCGGUCCCAAGCCCGGAUAAAAGUGGACGGGGCGG", "note": "[A7C G47C]", "self-cleavage": 0.02}, {"variant": "CCGCCUCACACUGCCAAUGCCGGUCCCAAGCCCGGAUAAAAGUGGAUGGGGCGG", "note": "[A7C G47U]", "self-cleavage": 0.03}, {"variant": "CCGCCUCACACUGCCAAUGCCGGUCCCAAGCCCGGAUAAAAGUGGAAGGGGCGG", "note": "[A7C G47A]", "self-cleavage": 0.04}, {"variant": "CCGCCUGACACUGCCAAUGCCGGUCCCAAGCCCGGAUAAAAGUGGAGGGGGCGG", "note": "[A7G]", "self-cleavage": 0.49}, {"variant": "CCGCCUGACACUGCCAAUGGCGGUCCCAAGCCCGGAUAAAAGUGGAGGGGGCGG", "note": "[A7G C20G]", "self-cleavage": 0.11}, {"variant": "CCGCCUGACACUGCCAAUGUCGGUCCCAAGCCCGGAUAAAAGUGGAGGGGGCGG", "note": "[A7G C20U]", "self-cleavage": 0.43}, {"variant": "CCGCCUGACACUGCCAAUGACGGUCCCAAGCCCGGAUAAAAGUGGAGGGGGCGG", "note": "[A7G C20A]", "self-cleavage": 0.5}, {"variant": "CCGCCUCACACUGCCAAUGCCGGUCCCAAGCCCGGAUAAAAGUGGAGGUGGCGG", "note": "[A7C G49U]", "self-cleavage": 0.02}, {"variant": "CCGCCUCACACUGCCAAUGCCGGUCCCAAGCCCGGAUAAAAGUGGAGGCGGCGG", "note": "[A7C G49C]", "self-cleavage": 0.01}, {"variant": "CCGCCUCACACUGCCAAUGCCGGUCCCAAGCCCGGAUAAAAGUGGAGGAGGCGG", "note": "[A7C G49A]", "self-cleavage": 0.02}, {"variant": "CCGCCUGACACUGGCAAUGCCGGUCCCAAGCCCGGAUAAAAGUGGAGGGGGCGG", "note": "[A7G C14G]", "self-cleavage": 0.32}, {"variant": "CCGCCUGACACUGUCAAUGCCGGUCCCAAGCCCGGAUAAAAGUGGAGGGGGCGG", "note": "[A7G C14U]", "self-cleavage": 0.1}, {"variant": "CCGCCUGACACUGACAAUGCCGGUCCCAAGCCCGGAUAAAAGUGGAGGGGGCGG", "note": "[A7G C14A]", "self-cleavage": 0.04}]}]}
